From PubChem BioAssay
SUMO1-SIM PPI = SUMO1-SIM interaction modulation | SUMO1 binding to a labelled peptide, TR-FRET, 1 h | AID 602429 | hit rate 0.33% among 360,000 | P63165 | inhibition, % at 20 µM; in the data active = inhibition above about 37%
Target sequence (P63165 whole entry, looked up): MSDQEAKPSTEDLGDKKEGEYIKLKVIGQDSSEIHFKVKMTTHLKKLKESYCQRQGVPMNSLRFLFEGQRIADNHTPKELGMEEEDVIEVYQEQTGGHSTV
Scp1 inh = inhibitors of human Scp-1 phosphatase. Q9GZU7. Recombinant Scp1, phosphopeptide, malachite green phosphate absorbance. inhibition, % at 20 µM. hit rate 0.88% among 340,000. AID 493091;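 active = inhibition above about 50% at 20 µM, limit read from the data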
Target sequence (Q9GZU7 76-261 limits assumed): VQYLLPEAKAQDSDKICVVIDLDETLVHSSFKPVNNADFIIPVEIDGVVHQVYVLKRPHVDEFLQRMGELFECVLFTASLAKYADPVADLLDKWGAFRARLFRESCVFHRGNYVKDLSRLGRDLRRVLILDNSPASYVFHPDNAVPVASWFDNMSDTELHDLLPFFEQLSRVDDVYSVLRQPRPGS
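Test system: SCP-1 phosphatase catalytic domain, residues 76-261; measured by: colorimetric phosphate reagent with accelerator and stabiliser, absorbance at 630 nm; timing: enzyme reaction 45 min at room temperature, colour 5 min, stabilisation 30 min; also added: Phosphorylated 17-residue peptide substrate; compound dosing: one concentration, 20 µM, with 1.0% DMSO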
STEP block = inhibitors of human striatal-enriched phosphatase STEP | recombinant STEP, OMFP fluorogenic substrate, fluorescence | inhibition, % at 20 µM | hit rate 0.25% among 360,000;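 active = inhibition at 20 µM, scaled per plate between control wells, above about 37%, limit read from the data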
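Also added – OMFP at 25 µM · Test system – STEP tyrosine phosphatase · Technique – FITC-channel fluorescence of OMFP product · Schedule – 20 min at room temperature, dark · Evaluation – control-normalized % inhibition with plate pattern correction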
HKDC1 inh = blocks human hexokinase HKDC1 activity; AID 493160; hit rate 0.16% among 340,000; recombinant HKDC1, G6PDH/diaphorase resazurin coupled fluorescence; inhibition, % at 20 µM; Q2TB90;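 active = inhibition above about 35% when tested at 20 µM, limit read from the data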
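Assay system: recombinant HKDC1 hexokinase; detection: coupled resazurin fluorescence, excitation 525 nm, emission 613 nm; benchmarks: DMSO-plus-enzyme-mix negative control, buffer-substituted positive control; compound dosing: single 20 µM dose; schedule: 90 min at room temperature in dark; also added: glucose plus 1 mM ATP as hexokinase substrates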
LMPTP block = blocks human LMPTP phosphatase. P24666. recombinant LMPTP-A, OMFP fluorogenic substrate, fluorescence intensity. inhibition, % at 20 µM. hit rate 0.22% among 360,000;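 active = compounds that cut the enzyme signal by at least half of the control window in the single-dose screen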
Target sequence (P24666 whole entry, looked up): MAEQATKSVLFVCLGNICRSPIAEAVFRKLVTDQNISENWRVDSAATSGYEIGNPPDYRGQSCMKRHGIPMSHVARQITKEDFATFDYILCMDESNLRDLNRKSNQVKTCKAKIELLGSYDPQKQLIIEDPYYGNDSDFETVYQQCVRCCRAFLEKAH
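test system = LMPTP-A | amount = 0.625 nM LMPTP-A final | reagent = fluorogenic phosphatase substrate OMFP at 400 µM final | incubation = 50 min at room temperature | benchmarks = no-enzyme low control, uninhibited high control | medium = Bis-Tris pH 6.0, DTT, detergent | signal = fluorescence intensity of OMFP turnover product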
DNMT1 inh = DNMT1 (human) enzyme inhibition; DNMT1 molecular beacon, Hinp1I cleavage, fluorescence; inhibition (reported as % activation of signal), % at 10 µM; AID 588458; hit rate 0.83% among 360,000; in the data active = inhibition above about 50%
Beacon interf DR = shows spectral interference in the DNMT1 beacon assay; shares compounds with DNMT1 inh; molecular beacon fluorescence, spectral interference counter-screen; IC50, µM; 200 tested, under 10 active; AID 602382; call rule not given here
DNMT1 inh conf = DNMT1 inhibition confirmation, single concentration | DNMT1 molecular beacon HinP1I cleavage, fluorescence | hit rate 8% among 2,300 | AID 602385 | shares compounds with DNMT1 inh | inhibition, % at 10 µM;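 active = average inhibition of at least 30% in the single-concentration confirmation test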
Beacon interf = shows spectral interference in the DNMT1 beacon assay | shares compounds with DNMT1 inh | DNMT1 molecular beacon spectral interference counterscreen, fluorescence 485/520 | activation (fluorescence interference), % at 10 µM | hit rate 1% among 2,300 | AID 602387;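 active = activation of at least 30% at 10 µM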;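 also: DNMT1 catalytic domain with a HinP1I cleavage step and a FAM/dabcyl DNA beacon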
A number is an active result; i = inactive; nt = no result shown. An excerpt weighted towards active compounds, which were near 1.8% of everything screened.

SMILES | SUMO1-SIM PPI | Scp1 inh | STEP block | HKDC1 inh | LMPTP block | DNMT1 inh | DNMT1 inh conf | Beacon interf | others
NC(COCc1ccccc1)c1csc(NC(=O)Nc2cccc(C(F)(F)F)c2)n1 (centres undefined) | i | nt | i | nt | i | i | nt | nt
C[C@@H]1CN([C@H](C)CO)C(=O)CCCn2nncc2CO[C@H]1CN(C)Cc1cccc(C(=O)O)c1 | i | nt | i | nt | i | i | nt | nt
CCNC(=S)N/N=C/c1c(C)nn(-c2cccc(Cl)c2)c1Cl | i | i | i | i | i | i | nt | nt
COc1ccc(-c2cc(NC=O)c3ncc(-c4cccc(C(=O)NCCN(C)C)c4)n3c2)cn1 | i | nt | i | nt | i | i | nt | nt
Cc1ccc(C(=O)Nc2nnc(CC(=O)N/N=C/c3ccncc3)s2)cc1 | i | i | i | i | i | i | nt | nt
COc1ccc(Cl)cc1-c1cc(C(=O)NCc2cccc(C(F)(F)F)c2)[nH]n1 | i | nt | i | nt | i | 58 | i | i
Cc1ccc(C(=O)NCCCNCCCN(C)C)cn1 | i | i | i | i | i | 53 | i | i
O=C1NC(=S)S/C1=C\c1coc2ccc(O)cc2c1=O | i | i | 67.5 | i | i | 80.9 | i | i
Nc1c(N(CCC2=CCCCC2)C(=O)COc2ccc([N+](=O)[O-])cc2)c(=O)[nH]c(=O)n1Cc1ccccc1 | i | i | i | i | i | 58 | i | i
COc1ccc(CN2CC(C(=O)NCc3ccccn3)CC2=O)cc1 (centres undefined) | i | i | i | i | i | i | nt | nt
CC(C)Sc1nc2sc3c(c2c2nnc(SCC(=O)NCc4ccco4)n12)CCCC3 | i | i | i | i | i | 65.4 | i | i
CSc1sc(-c2n[nH]c(=S)n2C)c2c1C=CCC2 | i | i | i | i | 50.4 | 65.5 | i | i
O=C(/C=C/c1ccco1)Nc1sc2c(c1C(=O)O)CCC2 | i | i | i | i | i | 53 | i | i
O=C(O)C1CCN(c2ncccn2)CC1 | i | i | i | i | i | 81.1 | i | i
O=C(CN1C(=O)/C(=C\c2ccco2)SC1=S)Nc1ccc(O)cc1C(=O)O | 87 | 57 | 80 | i | i | 90 | i | i
Cc1cc(=O)oc2cc(NC(=O)COc3ccccc3[N+](=O)[O-])ccc12 | i | i | i | i | i | 72 | i | i
O=C(N/N=C\c1ccc(Br)o1)C1COc2ccccc2O1 (centres undefined) | i | i | i | i | i | 51.3 | i | i
Cc1ccc(NC(=O)CSc2ccccc2NC(=O)c2ccccc2)cc1Cl | i | i | i | i | i | i | nt | nt
Cc1ccc(OCC(=O)c2c(N)n(C)c(=O)n(C)c2=O)c([N+](=O)[O-])n1 | i | 66 | i | i | i | 82 | i | i
CCOc1ccc(S(=O)(=O)N2CCC(C(=O)OC(C)C(=O)N3CCOCC3)CC2)cc1 (centres undefined) | i | i | i | i | i | i | nt | nt
Cc1ccc(S(=O)(=O)c2c(N)n(CCCN(C)C)c3nc4ccccc4nc23)cc1 | i | i | i | i | i | i | nt | nt
c1ccc(CN=C2NN=C(c3ccccc3)CS2)cc1 | i | i | i | i | i | i | nt | nt
C=CCn1c(SCC(=O)NC2CCCC2)nc2scc(-c3ccco3)c2c1=O | i | i | i | i | i | 52 | i | i
COc1ccc(-c2c(-c3cc(OC)cc(OC)c3)n(C)c3ccc(-c4cnc(N)nc4)cc23)cc1 | i | i | i | i | i | 54 | i | i
CNc1ccccc1 | i | i | i | i | i | i | nt | nt
